Experimental data from ChEMBL document CHEMBL3593207, “Imidazole clubbed 1,3,4-oxadiazole derivatives as potential antifungal agents” (2015).
≈ marks a conversion by molar mass, not a printed value.

Tests used:
Format in all cases: functional
Candida albicans [1] = assay: Inhibition of ergosterol biosynthesis in Candida albicans ATCC 10261 assessed as ergosterol content at MIC after 16 hrs by spectrophotometer analysis; set-up: scale not given: the % may be the effect or the level left
In short: (§1)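 Cells were pelleted and washed, and wet weight taken. Pellets were saponified in 25% alcoholic KOH at 85 °C for 1 h. Sterols were extracted into n-heptane/water. Ergosterol content is expressed relative to untreated control cells.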

Candida albicans [2] = assay: Antifungal activity against Candida albicans ATCC 10261 at half MIC after 48 hrs by disc diffusion assay
In short: (§2)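 Cells (10^3 cells ml−1) grown in YPD were mixed into molten agar (~40 °C) and poured into 100-mm plates. Filter discs (4 mm) were spotted with 10 µl of compound at 1/2 × MIC, MIC or 2 × MIC. Fluconazole and 1% DMSO were the controls. Plates were incubated at 37 °C for 48 h and inhibition zone diameters recorded in mm.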

Candida albicans [3] = assay: Inhibition of ergosterol biosynthesis in Candida albicans 2367 assessed as ergosterol content at MIC after 16 hrs by spectrophotometer analysis; set-up: scale not given: the % may be the effect or the level left; in short: as §1
Candida albicans [4] = assay: Antifungal activity against clinical isolates of Candida albicans 2779 at MIC after 48 hrs by disc diffusion assay; in short: as §2
Candida tropicalis [5] = assay: Antifungal activity against clinical isolates of Candida tropicalis 2356 by broth microdilution assay
In short: (§3)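 CLSI M27-A3 broth microdilution. Compounds diluted to 1 mg/ml in 1% DMSO. Fluconazole (1 mg/ml) served as positive control, 1% DMSO as vehicle control, with media and culture controls. Triplicate at each concentration, repeated thrice. Inocula came from YPDA stocks subcultured in broth for 48 h at 37 °C.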

Candida tropicalis [6] = assay: Antifungal activity against Candida tropicalis ATCC 750 by broth microdilution assay; in short: as §3
Candida albicans [7] = assay: Antifungal activity against clinical isolates of Candida albicans 2367 by broth microdilution assay; in short: as §3
Candida tropicalis [8] = assay: Antifungal activity against clinical isolates of Candida tropicalis 2029 at MIC after 48 hrs by disc diffusion assay; in short: as §2
Candida albicans [9] = assay: Antifungal activity against clinical isolates of Candida albicans 2779 at half MIC after 48 hrs by disc diffusion assay; in short: as §2
Candida albicans [10] = assay: Antifungal activity against clinical isolates of Candida albicans 2323 by broth microdilution assay; in short: as §3
Candida albicans [11] = assay: Antifungal activity against clinical isolates of Candida albicans 2779 at 2 times MIC after 48 hrs by disc diffusion assay; in short: as §2
Candida albicans [12] = assay: Antifungal activity against clinical isolates of Candida albicans 2779 by broth microdilution assay; in short: as §3
Candida albicans [13] = assay: Antifungal activity against Candida albicans ATCC 10261 at MIC after 48 hrs by disc diffusion assay; in short: as §2
Candida tropicalis [14] = assay: Inhibition of ergosterol biosynthesis in Candida tropicalis ATCC 750 assessed as ergosterol content at MIC after 16 hrs by spectrophotometer analysis; set-up: scale not given: the % may be the effect or the level left
In short: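 Cells were harvested, washed, and wet pellet weight recorded. Pellets were saponified in 3 mL 25% alcoholic KOH at 85 °C for 1 h, then sterols extracted into n-heptane. Ergosterol is expressed relative to untreated control cells.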

Candida tropicalis [15] = assay: Inhibition of ergosterol biosynthesis in Candida tropicalis 2356 assessed as ergosterol content at 1/2 MIC after 16 hrs by spectrophotometer analysis; set-up: scale not given: the % may be the effect or the level left; in short: as §1
Candida albicans [16] = assay: Inhibition of ergosterol biosynthesis in Candida albicans 2367 assessed as ergosterol content at 1/2 MIC after 16 hrs by spectrophotometer analysis; set-up: scale not given: the % may be the effect or the level left; in short: as §1
Candida albicans [17] = assay: Inhibition of ergosterol biosynthesis in Candida albicans 2779 assessed as ergosterol content at 1/2 MIC after 16 hrs by spectrophotometer analysis; set-up: scale not given: the % may be the effect or the level left; in short: as §1
Candida tropicalis [18] = assay: Cytotoxicity against clinical isolates of Candida tropicalis 2029 at MIC after 24 hrs by WST1 assay
In short: (§4)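 Candida cells were exposed to MIC and sub-MIC levels for 24 h in microplates, then to WST-1/CEC dye for 30 min at 37 °C. Plates were shaken 1 min and the reaction stopped with 1% SDS. Formazan was read at 450 nm. % cytotoxicity = 100 × (cell control − experimental)/cell control. Triplicates, mean ± SD.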

Candida tropicalis [19] = assay: Inhibition of ergosterol biosynthesis in Candida tropicalis 2356 assessed as ergosterol content at MIC after 16 hrs by spectrophotometer analysis; set-up: scale not given: the % may be the effect or the level left; in short: as §1
Candida tropicalis [20] = assay: Inhibition of ergosterol biosynthesis in Candida tropicalis ATCC 750 assessed as ergosterol content at 1/2 MIC after 16 hrs by spectrophotometer analysis; set-up: scale not given: the % may be the effect or the level left; in short: as §1
Candida albicans [21] = assay: Inhibition of ergosterol biosynthesis in Candida albicans 2323 assessed as ergosterol content at MIC after 16 hrs by spectrophotometer analysis; set-up: scale not given: the % may be the effect or the level left; in short: as §1
Candida albicans [22] = assay: Cytotoxicity against clinical isolates of Candida albicans 2323 at MIC after 24 hrs by WST1 assay; in short: as §4
Candida albicans [23] = assay: Inhibition of ergosterol biosynthesis in Candida albicans 2779 assessed as ergosterol content at MIC after 16 hrs by spectrophotometer analysis; set-up: scale not given: the % may be the effect or the level left; in short: as §1
Candida albicans [24] = assay: Inhibition of ergosterol biosynthesis in Candida albicans 2323 assessed as ergosterol content at 1/2 MIC after 16 hrs by spectrophotometer analysis; set-up: scale not given: the % may be the effect or the level left; in short: as §1
Candida tropicalis [25] = assay: Inhibition of ergosterol biosynthesis in Candida tropicalis 2029 assessed as ergosterol content at MIC after 16 hrs by spectrophotometer analysis; set-up: scale not given: the % may be the effect or the level left; in short: as §1
Candida albicans [26] = assay: Antifungal activity against clinical isolates of Candida albicans 2323 at half MIC after 48 hrs by disc diffusion assay; in short: as §2
Candida albicans [27] = assay: Antifungal activity against Candida albicans ATCC 10261 at 2 times MIC after 48 hrs by disc diffusion assay; in short: as §2
Candida albicans [28] = assay: Antifungal activity against clinical isolates of Candida albicans 2323 at 2 times MIC after 48 hrs by disc diffusion assay; in short: as §2
Candida tropicalis [29] = assay: Antifungal activity against clinical isolates of Candida tropicalis 2029 by broth microdilution assay; in short: as §3
Candida albicans [30] = assay: Cytotoxicity against clinical isolates of Candida albicans 2779 at 1/4 MIC after 24 hrs by WST1 assay; in short: as §4
Candida tropicalis [31] = assay: Antifungal activity against clinical isolates of Candida tropicalis 2356 at 2 times MIC after 48 hrs by disc diffusion assay; in short: as §2
Candida albicans [32] = assay: Antifungal activity against clinical isolates of Candida albicans 2323 at MIC after 48 hrs by disc diffusion assay; in short: as §2
Candida tropicalis [33] = assay: Antifungal activity against clinical isolates of Candida tropicalis 2029 at half MIC after 48 hrs by disc diffusion assay; in short: as §2
Candida tropicalis [34] = assay: Antifungal activity against Candida tropicalis ATCC 750 at MIC after 48 hrs by disc diffusion assay; in short: as §2
Candida tropicalis [35] = assay: Antifungal activity against Candida tropicalis ATCC 750 at 2 times MIC after 48 hrs by disc diffusion assay; in short: as §2
Candida tropicalis [36] = assay: Antifungal activity against clinical isolates of Candida tropicalis 2356 at MIC after 48 hrs by disc diffusion assay; in short: as §2
Candida albicans [37] = assay: Antifungal activity against clinical isolates of Candida albicans 2367 at MIC after 48 hrs by disc diffusion assay; in short: as §2
Candida albicans [38] = assay: Antifungal activity against clinical isolates of Candida albicans 2367 at half MIC after 48 hrs by disc diffusion assay; in short: as §2
Candida tropicalis [39] = assay: Antifungal activity against Candida tropicalis ATCC 750 at half MIC after 48 hrs by disc diffusion assay; in short: as §2
Candida tropicalis [40] = assay: Inhibition of ergosterol biosynthesis in Candida tropicalis 2029 assessed as ergosterol content at 1/2 MIC after 16 hrs by spectrophotometer analysis; set-up: scale not given: the % may be the effect or the level left; in short: as §1
Candida albicans [41] = assay: Antifungal activity against clinical isolates of Candida albicans 2367 at 2 times MIC after 48 hrs by disc diffusion assay; in short: as §2
Candida albicans [42] = assay: Inhibition of ergosterol biosynthesis in Candida albicans ATCC 10261 assessed as ergosterol content at 1/2 MIC after 16 hrs by spectrophotometer analysis; set-up: scale not given: the % may be the effect or the level left; in short: as §1
Candida tropicalis [43] = assay: Antifungal activity against clinical isolates of Candida tropicalis 2356 at half MIC after 48 hrs by disc diffusion assay; in short: as §2
Candida tropicalis [44] = assay: Antifungal activity against clinical isolates of Candida tropicalis 2029 at 2 times MIC after 48 hrs by disc diffusion assay; in short: as §2
Candida albicans [45] = assay: Antifungal activity against Candida albicans ATCC 10261 by broth microdilution assay; in short: as §3

MIC (Candida tropicalis [5]): 32 µg/mL (≈ 82.2 µM) | MIC (Candida tropicalis [6]): 4 µg/mL (≈ 10.3 µM) | MIC (Candida albicans [7]): 8 µg/mL (≈ 20.5 µM) | MIC (Candida albicans [10]): 16 µg/mL (≈ 41.1 µM) | MIC (Candida albicans [12]): 16 µg/mL (≈ 41.1 µM) | MIC (Candida tropicalis [29]): 16 µg/mL (≈ 41.1 µM) | MIC (Candida albicans [45]): 2 µg/mL (≈ 5.14 µM)
SMILES: CCc1ccnc(-c2nccn2Cc2nnc(-c3ccccc3OC(C)=O)o2)c1
Activity (Candida albicans [1]): 100% | inhibition zone (IZ) (Candida albicans [2]): 5 mm | Activity (Candida albicans [3]): 89% | inhibition zone (IZ) (Candida albicans [4]): 11 mm | inhibition zone (IZ) (Candida tropicalis [8]): 5 mm | inhibition zone (IZ) (Candida albicans [9]): 3 mm | inhibition zone (IZ) (Candida albicans [11]): 13 mm | inhibition zone (IZ) (Candida albicans [13]): 11 mm | Activity (Candida tropicalis [14]): 100% | Activity (Candida tropicalis [15]): 48% | Activity (Candida albicans [16]): 52% | Activity (Candida albicans [17]): 52% | Activity (Candida tropicalis [18]): 60.62% | Activity (Candida tropicalis [19]): 91% | Activity (Candida tropicalis [20]): 47% | Activity (Candida albicans [21]): 91% | Activity (Candida albicans [22]): 60.62% | Activity (Candida albicans [23]): 93% | Activity (Candida albicans [24]): 42% | Activity (Candida tropicalis [25]): 87% | inhibition zone (IZ) (Candida albicans [26]): 2 mm | inhibition zone (IZ) (Candida albicans [27]): 16 mm | inhibition zone (IZ) (Candida albicans [28]): 11 mm | Activity (Candida albicans [30]): 7.31% | inhibition zone (IZ) (Candida tropicalis [31]): 11 mm | inhibition zone (IZ) (Candida albicans [32]): 6 mm | inhibition zone (IZ) (Candida tropicalis [33]): 1 mm | inhibition zone (IZ) (Candida tropicalis [34]): 9 mm | inhibition zone (IZ) (Candida tropicalis [35]): 14 mm | inhibition zone (IZ) (Candida tropicalis [36]): 6 mm | inhibition zone (IZ) (Candida albicans [37]): 8 mm | inhibition zone (IZ) (Candida albicans [38]): 3 mm | inhibition zone (IZ) (Candida tropicalis [39]): 3 mm | Activity (Candida tropicalis [40]): 53% | inhibition zone (IZ) (Candida albicans [41]): 12 mm | Activity (Candida albicans [42]): 51% | inhibition zone (IZ) (Candida tropicalis [43]): 2 mm | inhibition zone (IZ) (Candida tropicalis [44]): 10 mm
